Test results: ChEMBL document CHEMBL5247599, “New β-arylchalcogeno amines with procognitive properties targeting Carbonic Anhydrases and Monoamine Oxidases” (Eur J Med Chem, 2022)
Active and inactive are the calls of the source. The rule behind the calls is not given here.

Legend:
[1] = biological target: Carbonic anhydrase 2 (Homo sapiens) (UniProt P00918); test: Binding affinity to human CA2 by phenol red dye based stopped flow CO2 hydration assay
How it was run: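 Purified recombinant human CA isoforms. CA-catalysed CO2 hydration was followed by stopped-flow with phenol red at 557 nm, taking initial rates over 10–100 s from at least six traces of the first 5–10% of reaction. Uncatalysed rates were subtracted. Activator stocks were 0.1 mM in deionised water, diluted down to 0.1 nM in assay buffer. K_A came from non-linear least-squares Michaelis–Menten fitting.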

[2] = system: Mus musculus; test: Pro-cognitive activity in C57Bl6 mouse assessed as attenuation of long-term memory deficit by measuring increase in exploration time for novel object at 50 nmol/uL, icv measured after 24 hrs by novel object recognition test; assay type: functional, organism-based
How it was run: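 Male adult C57Bl6 mice (8–9 weeks), lateral-ventricle cannula implanted one week before. 10-min habituation to empty open-field arena; 24 h later, 5-min acquisition with two identical objects, followed immediately by 5 µL i.c.v. infusion at 1 µL/min. 5-min retention test 24 h after acquisition with one familiar and one novel object; percentage exploration time per object, two-way ANOVA with Bonferroni.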

[3] = biological target: T1, Amine oxidase [flavin-containing] A (Homo sapiens, UniProt P21397); test: Inhibition of human recombinant MAO-A assessed as inhibition of 4-hydroxyquinoline formation using kynuramine as substrate by fluorescence spectrophotometry analysis
T1 sequence (P21397 whole entry): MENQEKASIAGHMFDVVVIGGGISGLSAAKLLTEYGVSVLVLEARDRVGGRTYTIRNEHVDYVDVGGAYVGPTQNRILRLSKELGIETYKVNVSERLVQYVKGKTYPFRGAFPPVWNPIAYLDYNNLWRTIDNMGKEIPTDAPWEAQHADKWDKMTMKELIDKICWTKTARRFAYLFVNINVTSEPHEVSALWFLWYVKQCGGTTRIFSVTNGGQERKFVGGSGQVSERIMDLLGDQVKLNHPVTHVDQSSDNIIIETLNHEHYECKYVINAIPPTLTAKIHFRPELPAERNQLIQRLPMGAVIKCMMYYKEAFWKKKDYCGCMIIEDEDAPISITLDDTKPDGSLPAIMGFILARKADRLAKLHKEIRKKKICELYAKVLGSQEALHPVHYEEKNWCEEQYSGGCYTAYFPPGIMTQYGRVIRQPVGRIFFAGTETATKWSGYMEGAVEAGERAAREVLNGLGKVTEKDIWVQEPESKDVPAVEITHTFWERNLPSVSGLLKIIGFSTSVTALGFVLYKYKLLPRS
How it was run: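 Recombinant human MAO-A with kynuramine as substrate. The 4-hydroxyquinoline product was quantified by fluorescence spectrophotometry, and IC50 values were determined.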

CC(N)CSc1ccccc1 (stereo not drawn)
Ka [1]: > 100 µM
Activity [2]: Active
IC50 [3]: 4.72 µM
